Converted amounts (≈) assume the structure as drawn.
Assays:
[1] = Inhibition of bacterial KPC-2 using imipenem as substrate preincubated for 15 mins followed by susbtrate addition and measured after 10 mins by spectrophotometric method; set-up: species or system Bacteria
[2] = Inhibition of bacterial AmpC using nitrocefin as substrate preincubated for 15 mins followed by susbtrate addition and measured after 10 mins by spectrophotometric method; set-up: species or system Bacteria
[3] = Inhibition of bacterial OXA-48 using nitrocefin as substrate preincubated for 15 mins followed by susbtrate addition and measured after 10 mins by spectrophotometric method; set-up: species or system Bacteria
[4] = Inhibition of bacterial VIM-2 using nitrocefin as substrate preincubated for 15 mins followed by susbtrate addition and measured after 10 mins by spectrophotometric method; set-up: species or system Bacteria
Summary of the method: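 Purified β-lactamase inhibition. IC50 values are the average of duplicates unless otherwise indicated.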

Klebsiella pneumoniae [5] = test: Inhibition of KPC-2 in Klebsiella pneumoniae assessed as meropenem antibacterial activity at 4 ug/ml after 16 to 20 hrs by CLSI-based microbroth dilution method (Rvb >= […] ug/ml)
Klebsiella pneumoniae [6] = test: Inhibition of OXA-48 in Klebsiella pneumoniae assessed as meropenem antibacterial activity at 4 ug/ml after 16 to 20 hrs by CLSI-based microbroth dilution method (Rvb >= […] ug/ml)
Klebsiella pneumoniae [7] = test: Inhibition of VIM-4 in Klebsiella pneumoniae assessed as meropenem antibacterial activity at 4 ug/ml after 16 to 20 hrs by CLSI-based microbroth dilution method (Rvb >= […] ug/ml)
[8] = target: Beta-lactamase VIM-2 (Pseudomonas aeruginosa) (UniProt Q9K2N0); test: Inhibition of VIM-2 in Pseudomonas aeruginosa assessed as meropenem antibacterial activity at 4 ug/ml after 16 to 20 hrs by CLSI-based microbroth dilution method (Rvb >= […] ug/ml)
[9] = tested on: Klebsiella pneumoniae ATCC BAA-1705; test: Inhibition of KPC-2 in Klebsiella pneumoniae ATCC BAA 1705 assessed as piperacillin antibacterial activity at 16 ug/ml after 16 to 20 hrs by CLSI-based microbroth dilution method (Rvb > […] ug/ml)
Klebsiella pneumoniae [10] = test: Inhibition of VIM-27/CTX-M-15/SHV-11/OXA-1 in Klebsiella pneumoniae CDC-0040 assessed as piperacillin antibacterial activity at 16 ug/ml after 16 to 20 hrs by CLSI-based microbroth dilution method
Escherichia coli [11] = test: Inhibition of NDM-1/CMY-6/OXA-1 in Escherichia coli CDC-0055 assessed as piperacillin antibacterial activity at 16 ug/ml after 16 to 20 hrs by CLSI-based microbroth dilution method
Summary of the method: (§1)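 MDR β-lactamase-producing Gram-negative clinical isolates. […] MIC was reported as the inhibitor concentration that restores the partner's antibacterial activity.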

Klebsiella pneumoniae [12] = test: Inhibition of OXA-232/OXA-9/TEM-1A/CTX-M-15/OXA-1 in Klebsiella pneumoniae CDC-0066 assessed as piperacillin antibacterial activity at 16 ug/ml after 16 to 20 hrs by CLSI-based microbroth dilution method (Rvb > […] ug/ml)
Pseudomonas aeruginosa [13] = test: Inhibition of KPC-2/PDC-42 in Pseudomonas aeruginosa CDC-0356 assessed as piperacillin antibacterial activity at 16 ug/ml after 16 to 20 hrs by CLSI-based microbroth dilution method (Rvb > […] ug/ml)
Klebsiella pneumoniae [14] = test: Inhibition of KPC-2/SHV12/TEM-1 in Klebsiella pneumoniae CDC-0361 assessed as piperacillin antibacterial activity at 16 ug/ml after 16 to 20 hrs by CLSI-based microbroth dilution method (Rvb > […] ug/ml)
Escherichia coli [15] = test: Inhibition of NDM in Escherichia coli CDC-0452 assessed as piperacillin antibacterial activity at 16 ug/ml after 16 to 20 hrs by CLSI-based microbroth dilution method (Rvb > […] ug/ml)
[16] = tested on: Klebsiella pneumoniae ATCC BAA-1705; test: Inhibition of KPC-2 in Klebsiella pneumoniae ATCC BAA 1705 assessed as cefepime antibacterial activity at 8 ug/ml after 16 to 20 hrs by CLSI-based microbroth dilution method; summary of the method: as §1
Klebsiella pneumoniae [17] = test: Inhibition of VIM-27/CTX-M-15/SHV-11/OXA-1 in Klebsiella pneumoniae CDC-0040 assessed as cefepime antibacterial activity at 8 ug/ml after 16 to 20 hrs by CLSI-based microbroth dilution method
Escherichia coli [18] = test: Inhibition of NDM-1/CMY-6/OXA-1 in Escherichia coli CDC-0055 assessed as cefepime antibacterial activity at 8 ug/ml after 16 to 20 hrs by CLSI-based microbroth dilution method; summary of the method: as §1
Klebsiella pneumoniae [19] = test: Inhibition of OXA-232/OXA-9/TEM-1A/CTX-M-15/OXA-1 in Klebsiella pneumoniae CDC-0066 assessed as cefepime antibacterial activity at 8 ug/ml after 16 to 20 hrs by CLSI-based microbroth dilution method (Rvb > […] ug/ml)
Pseudomonas aeruginosa [20] = test: Inhibition of KPC-2/PDC-42 in Pseudomonas aeruginosa CDC-0356 assessed as cefepime antibacterial activity at 8 ug/ml after 16 to 20 hrs by CLSI-based microbroth dilution method (Rvb > […] ug/ml)
Klebsiella pneumoniae [21] = test: Inhibition of KPC-2/SHV12/TEM-1 in Klebsiella pneumoniae CDC-0361 assessed as cefepime antibacterial activity at 8 ug/ml after 16 to 20 hrs by CLSI-based microbroth dilution method (reference value: […] ug/ml)
Escherichia coli [22] = test: Inhibition of NDM in Escherichia coli CDC-0452 assessed as cefepime antibacterial activity after 16 to 20 hrs by CLSI-based microbroth dilution method (reference value: […] ug/ml)
[23] = tested on: Klebsiella pneumoniae ATCC BAA-1705; test: Inhibition of KPC-2 in Klebsiella pneumoniae ATCC BAA 1705 assessed as meropenem antibacterial activity at 4 ug/ml after 16 to 20 hrs by CLSI-based microbroth dilution method (reference value: […] ug/ml)
Klebsiella pneumoniae [24] = test: Inhibition of VIM-27/CTX-M-15/SHV-11/OXA-1 in Klebsiella pneumoniae CDC-0040 assessed as meropenem antibacterial activity at 4 ug/ml after 16 to 20 hrs by CLSI-based microbroth dilution method
Escherichia coli [25] = test: Inhibition of NDM-1/CMY-6/OXA-1 in Escherichia coli CDC-0055 assessed as meropenem antibacterial activity at 4 ug/ml after 16 to 20 hrs by CLSI-based microbroth dilution method (reference value: […] ug/ml)
Klebsiella pneumoniae [26] = test: Inhibition of OXA-232/OXA-9/TEM-1A/CTX-M-15/OXA-1 in Klebsiella pneumoniae CDC-0066 assessed as meropenem antibacterial activity at 4 ug/ml after 16 to 20 hrs by CLSI-based microbroth dilution method (reference value: […] ug/ml)
Pseudomonas aeruginosa [27] = test: Inhibition of KPC-2/PDC-42 in Pseudomonas aeruginosa CDC-0356 assessed as meropenem antibacterial activity at 4 ug/ml after 16 to 20 hrs by CLSI-based microbroth dilution method (reference value: […] ug/ml)
Klebsiella pneumoniae [28] = test: Inhibition of KPC-2/SHV12/TEM-1 in Klebsiella pneumoniae CDC-0361 assessed as meropenem antibacterial activity at 4 ug/ml after 16 to 20 hrs by CLSI-based microbroth dilution method (reference value: […] ug/ml)
Escherichia coli [29] = test: Inhibition of NDM in Escherichia coli CDC-0452 assessed as meropenem antibacterial activity at 4 ug/ml after 16 to 20 hrs by CLSI-based microbroth dilution method (reference value: […] ug/ml)
Pseudomonas aeruginosa [30] = test: Inhibition of VIM in Pseudomonas aeruginosa CDC-0457 assessed as cefepime antibacterial activity at 8 ug/ml after 16 to 20 hrs by CLSI-based microbroth dilution method
Pseudomonas aeruginosa [31] = test: Inhibition of VIM in Pseudomonas aeruginosa CDC-0457 assessed as meropenem antibacterial activity at 4 ug/ml after 16 to 20 hrs by CLSI-based microbroth dilution method
Pseudomonas aeruginosa [32] = test: Inhibition of VIM in Pseudomonas aeruginosa CDC-0457 assessed as piperacillin antibacterial activity at 16 ug/ml after 16 to 20 hrs by CLSI-based microbroth dilution method
[33] = Inhibition of bacterial SHV-5 using cefotaxime as substrate preincubated for 15 mins followed by susbtrate addition and measured after 10 mins by spectrophotometric method; set-up: species or system Bacteria
[34] = Inhibition of bacterial CTX-M-15 using cefotaxime as substrate preincubated for 15 mins followed by susbtrate addition and measured after 10 mins by spectrophotometric method; set-up: species or system Bacteria
[35] = Inhibition of bacterial CMY-2 using nitrocefin as substrate preincubated for 15 mins followed by susbtrate addition and measured after 10 mins by spectrophotometric method; set-up: species or system Bacteria
[36] = Inhibition of bacterial OXA-1 using nitrocefin as substrate preincubated for 15 mins followed by susbtrate addition and measured after 10 mins by spectrophotometric method; set-up: species or system Bacteria
[37] = Inhibition of bacterial NDM-1 using cefepime as substrate preincubated for 15 mins followed by susbtrate addition and measured after 10 mins by spectrophotometric method; set-up: species or system Bacteria
[38] = Inhibition of bacterial IMP-1 using nitrocefin as substrate preincubated for 15 mins followed by susbtrate addition and measured after 10 mins by spectrophotometric method; set-up: species or system Bacteria

Compound | IC50 [1] [nM] | IC50 [2] [nM] | IC50 [3] [nM] | IC50 [4] [nM] | MIC [9] [µg/mL] | MIC (Klebsiella pneumoniae [10]) [µg/mL] | MIC (Escherichia coli [11]) [µg/mL] | MIC (Klebsiella pneumoniae [12]) [µg/mL] | MIC (Pseudomonas aeruginosa [13]) [µg/mL] | MIC (Klebsiella pneumoniae [14]) [µg/mL] | MIC (Escherichia coli [15]) [µg/mL] | MIC (Klebsiella pneumoniae [17]) [µg/mL] | MIC (Escherichia coli [18]) [µg/mL] | MIC (Klebsiella pneumoniae [19]) [µg/mL] | MIC (Pseudomonas aeruginosa [20]) [µg/mL] | MIC (Klebsiella pneumoniae [21]) [µg/mL] | MIC (Escherichia coli [22]) [µg/mL] | MIC [23] [µg/mL] | MIC (Klebsiella pneumoniae [24]) [µg/mL] | MIC (Escherichia coli [25]) [µg/mL] | other results
N[C@H]1CC[C@H](CC(=O)N[C@H]2Cc3cccc(C(=O)O)c3OB2O)CC1 | 30 | 30 | 2240 | 150 | 4 (≈ 11.6 µM) | > 16 | > 16 | > 16 | 4 (≈ 11.6 µM) | 2 (≈ 5.78 µM) | > 16 | > 16 | > 16 | 4 (≈ 11.6 µM) | 4 (≈ 11.6 µM) | 0.015 (≈ 0.0433 µM) | 4 (≈ 11.6 µM) | 0.015 (≈ 0.0433 µM) | > 16 | 8 (≈ 23.1 µM) | MIC (Klebsiella pneumoniae [5]): 2 µg/mL (≈ 5.78 µM); MIC (Klebsiella pneumoniae [6]): 2 µg/mL (≈ 5.78 µM); MIC (Klebsiella pneumoniae [7]): 2 µg/mL (≈ 5.78 µM); MIC [8]: 2 µg/mL (≈ 5.78 µM); MIC [16]: 0.125 µg/mL (≈ 0.361 µM); MIC (Klebsiella pneumoniae [26]): 8 µg/mL (≈ 23.1 µM); MIC (Pseudomonas aeruginosa [27]): 4 µg/mL (≈ 11.6 µM); MIC (Klebsiella pneumoniae [28]): 0.015 µg/mL (≈ 0.0433 µM); MIC (Escherichia coli [29]): 8 µg/mL (≈ 23.1 µM); MIC (Pseudomonas aeruginosa [30]): 2 µg/mL (≈ 5.78 µM); MIC (Pseudomonas aeruginosa [31]): > 16 µg/mL; MIC (Pseudomonas aeruginosa [32]): > 16 µg/mL
O=C(O)C[C@@H]1CC[C@H](NC(=O)Cc2cccs2)B(O)O1 [VABORBACTAM] | 100 | 90 | 38800 | > 100000 | > 16 | > 16 | > 16 | > 16 | > 16 | > 16 | > 16 | > 16 | > 16 | > 16 | > 16 | > 16 | > 16 | 0.03 (≈ 0.101 µM) | > 16 | > 16 | IC50 [33]: 440 nM; IC50 [34]: 420 nM; IC50 [35]: 220 nM; IC50 [36]: 7900 nM; IC50 [37]: > 100000 nM; IC50 [38]: > 100000 nM; MIC (Klebsiella pneumoniae [26]): > 16 µg/mL; MIC (Pseudomonas aeruginosa [27]): 8 µg/mL (≈ 26.9 µM); MIC (Klebsiella pneumoniae [28]): 0.06 µg/mL (≈ 0.202 µM); MIC (Escherichia coli [29]): > 16 µg/mL; MIC (Pseudomonas aeruginosa [30]): > 16 µg/mL; MIC (Pseudomonas aeruginosa [31]): > 16 µg/mL; MIC (Pseudomonas aeruginosa [32]): > 16 µg/mL
O=C(O)[C@H]1/C(=C/CO)O[C@@H]2CC(=O)N21 [CLAVULANIC ACID] | 1800 |  | 30000 | > 100000 |  |  |  |  |  |  |  |  |  |  |  |  |  |  |  |  | IC50 [34]: 40 nM; IC50 [35]: > 100000 nM; IC50 [36]: 120 nM; IC50 [37]: > 100000 nM; IC50 [38]: > 100000 nM

Source: ChEMBL document CHEMBL4354828, “Discovery of Taniborbactam (VNRX-5133): A Broad-Spectrum Serine- and Metallo-β-lactamase Inhibitor for Carbapenem-Resistant Bacterial Infections” (J Med Chem, 2020)
